Assay results: ChEMBL document CHEMBL1143976, “Synthesis of fluorine substituted pyrazolopyrimidines as potential leads for the development of PET-imaging agents for the GABAA receptors” (Bioorg Med Chem, 2008)

What was measured:
[1] = Displacement of [3H]flunitrazepam from GABAA receptor in Sprague-Dawley rat cerebellar membrane; design: species or system Cerebellum
Summary of the method: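 Cerebella from adult female Sprague–Dawley rats (8–10 weeks) homogenised in ice-cold 50 mM Tris-HCl pH 7.4; 20,000g membrane pellet washed repeatedly. Incubated with N-methyl-[3H]flunitrazepam (~0.3 nM final) at 21 °C for 60 min; nonspecific binding defined with zolpidem. Filtered onto PEI-presoaked GF/B, scintillation counted. IC50 by nonlinear regression from 10–12 concentrations in triplicate; ≥3 independent experiments, mean ± SD.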

[2] = Distribution coefficient, log D by C-18 reversed phase method; format: physicochemical; details: octanol/water; read-out: Log D
Summary of the method: (§1)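 HPLC logD per European guideline; line 4 on Multisorb RP18-7 C-18 column, line 5 on Supelcosil ABZ+Plus alkyl amide column (both 250 × 4 mm). Solvent A 5% acetonitrile/20 mM ammonium acetate held 0–5 min, then solvent B 80% acetonitrile/20 mM ammonium acetate to 40, 50 or 65 min; 1 mL/min; UV detection. SD reported.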

[3] = Distribution coefficient, log D by alkyl amide reversed phase method; format: physicochemical; details: octanol/water; read-out: Log D; summary of the method: as §1

| Structure (SMILES) | IC50 [1] [nM] | chromatographic logD [2] | chromatographic logD [3] |
| --- | --- | --- | --- |
| CN(C(=O)c1ccc([N+](=O)[O-])cc1)c1cccc(-c2ccnc3c(C(=O)c4cccs4)cnn23)c1 | 15.9 | 2.51 | 2.64 |
| CC(=O)N(CCF)c1cccc(-c2ccnc3c(C(=O)c4cccs4)cnn23)c1 | 5.71 | 2.62 |  |
| CC(C)C(=O)N(CCCF)c1cccc(-c2ccnc3c(C(=O)c4cccs4)cnn23)c1 | 37.7 | 2.55 | 2.68 |
| CN(C(=O)c1ccc(F)cc1)c1cccc(-c2ccnc3c(C(=O)c4cccs4)cnn23)c1 | 14.1 | 2.64 | 2.63 |
| CC(=O)N(C)c1cccc(-c2ccnc3c(C(=O)c4ccc(F)cc4)cnn23)c1 | 53.3 | 2.34 | 2.38 |
| CC(=O)N(CCCCF)c1cccc(-c2ccnc3c(C(=O)c4cccs4)cnn23)c1 | 5.98 | 2.48 |  |
| CCC(=O)N(CCCF)c1cccc(-c2ccnc3c(C(=O)c4cccs4)cnn23)c1 | 5.26 |  |  |
| CC(=O)N(CCCF)c1cccc(-c2ccnc3c(C(=O)c4cccs4)cnn23)c1 | 2.78 | 2.35 | 2.38 |
| CN(CCF)c1cccc(-c2ccnc3c(C(=O)c4cccs4)cnn23)c1 | 17.8 | 2.66 | 2.69 |
| CC(=O)N(C)c1cccc(-c2ccnc3c(C(=O)c4cccs4)cnn23)c1 [INDIPLON] | 3.29 | 2.26 | 2.23 |
